From ChEMBL document CHEMBL1255169, “Synthesis, structure-affinity relationships, and radiolabeling of selective high-affinity 5-HT4 receptor ligands as prospective imaging probes for positron emission tomography” (J Med Chem, 2010)
The source made the active and inactive calls. The rule behind the calls is not given here.

What was measured:
[1] = biological target: T1, 5-hydroxytryptamine receptor 4 (Homo sapiens, UniProt Q13639); experiment: Displacement of [3H]GR113808 from human recombinant 5HT4 receptor expressed in HEK293 cells; type: cell-based
[2] = biological target: T1, 5-hydroxytryptamine receptor 4; experiment: Agonist activity at 5HT4 receptor expressed in HEK293/L9 cells by cAMP assay; type: functional, cell-based
[3] = biological target: T1, 5-hydroxytryptamine receptor 4; experiment: Inverse agonist activity at 5HT4 receptor expressed in HEK293/L9 cells by cAMP assay; type: functional, cell-based
[4] = biological target: 5-hydroxytryptamine receptor 4 (Cavia porcellus, UniProt O70528); experiment: Displacement of [3H]GR113808 from 5HT4 receptor in guinea pig striatal membranes; type: cell membranes, Striatum, Membrane
[5] = biological target: T2, D(4) dopamine receptor (Rattus norvegicus, UniProt P30729); experiment: Binding affinity to rat dopamine D4 receptor
T2 sequence (P30729 whole entry): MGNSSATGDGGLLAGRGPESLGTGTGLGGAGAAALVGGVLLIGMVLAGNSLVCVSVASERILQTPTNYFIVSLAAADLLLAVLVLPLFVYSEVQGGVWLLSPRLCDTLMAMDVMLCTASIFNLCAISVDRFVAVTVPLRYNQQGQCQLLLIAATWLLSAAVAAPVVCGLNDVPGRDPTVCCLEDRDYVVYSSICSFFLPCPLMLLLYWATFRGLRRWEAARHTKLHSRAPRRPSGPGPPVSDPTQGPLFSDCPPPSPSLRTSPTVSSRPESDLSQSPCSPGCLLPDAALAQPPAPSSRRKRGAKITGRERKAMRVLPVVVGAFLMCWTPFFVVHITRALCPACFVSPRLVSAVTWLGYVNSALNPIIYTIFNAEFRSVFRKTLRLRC

[6] = biological target: 5-hydroxytryptamine receptor 2B (Homo sapiens, UniProt P41595); experiment: Binding affinity to human 5-HT2B receptor
[7] = biological target: D(3) dopamine receptor (Rattus norvegicus, UniProt P19020); experiment: Binding affinity to rat dopamine D3 receptor
[8] = biological target: T3, Alpha-1B adrenergic receptor (Homo sapiens, UniProt P35368); experiment: Binding affinity to human adrenergic Alpha-1B receptor
T3 sequence (P35368 whole entry): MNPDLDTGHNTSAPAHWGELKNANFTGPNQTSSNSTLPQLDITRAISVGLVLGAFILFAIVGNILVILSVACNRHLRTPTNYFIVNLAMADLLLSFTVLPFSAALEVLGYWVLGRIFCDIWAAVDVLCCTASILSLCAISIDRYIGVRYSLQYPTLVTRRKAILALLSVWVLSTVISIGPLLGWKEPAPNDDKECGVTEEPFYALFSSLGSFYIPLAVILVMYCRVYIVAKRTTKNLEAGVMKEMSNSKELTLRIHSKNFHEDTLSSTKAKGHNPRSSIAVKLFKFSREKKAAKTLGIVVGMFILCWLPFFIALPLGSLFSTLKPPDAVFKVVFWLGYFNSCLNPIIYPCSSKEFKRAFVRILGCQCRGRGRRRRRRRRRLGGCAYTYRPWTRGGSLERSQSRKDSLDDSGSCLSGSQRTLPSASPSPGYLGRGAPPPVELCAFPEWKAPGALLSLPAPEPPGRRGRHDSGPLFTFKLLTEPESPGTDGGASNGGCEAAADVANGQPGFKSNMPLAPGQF

[9] = biological target: T4, Alpha-2B adrenergic receptor (Homo sapiens, UniProt P18089); experiment: Binding affinity to human adrenergic alpha2B receptor
T4 sequence (P18089 whole entry): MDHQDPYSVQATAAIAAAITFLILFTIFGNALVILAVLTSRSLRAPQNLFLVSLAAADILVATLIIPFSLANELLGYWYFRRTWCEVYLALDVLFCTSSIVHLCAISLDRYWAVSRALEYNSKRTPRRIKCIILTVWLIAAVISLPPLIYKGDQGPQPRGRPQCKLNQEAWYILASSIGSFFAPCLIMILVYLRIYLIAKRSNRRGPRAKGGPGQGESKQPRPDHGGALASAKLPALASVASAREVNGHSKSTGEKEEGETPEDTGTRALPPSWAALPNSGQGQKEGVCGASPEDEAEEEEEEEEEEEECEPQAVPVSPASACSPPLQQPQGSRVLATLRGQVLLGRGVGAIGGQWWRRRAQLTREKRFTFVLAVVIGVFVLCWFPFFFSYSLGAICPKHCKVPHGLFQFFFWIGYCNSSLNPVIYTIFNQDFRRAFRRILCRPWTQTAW
Method in brief: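 Radioligand binding run by the NIMH Psychoactive Drug Screening Program as part of a broad receptor and binding-site panel, which included α1A, α1B, α1D and α2A–C subtypes. Affinity is expressed as Ki.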

[10] = biological target: Histamine H3 receptor (Cavia porcellus, UniProt Q9JI35); experiment: Binding affinity to guinea pig histamine H3 receptor
[11] = biological target: T5, 5-hydroxytryptamine receptor 2C (Homo sapiens, UniProt P28335); experiment: Binding affinity to human 5-HT2C receptor
T5 sequence (P28335 whole entry): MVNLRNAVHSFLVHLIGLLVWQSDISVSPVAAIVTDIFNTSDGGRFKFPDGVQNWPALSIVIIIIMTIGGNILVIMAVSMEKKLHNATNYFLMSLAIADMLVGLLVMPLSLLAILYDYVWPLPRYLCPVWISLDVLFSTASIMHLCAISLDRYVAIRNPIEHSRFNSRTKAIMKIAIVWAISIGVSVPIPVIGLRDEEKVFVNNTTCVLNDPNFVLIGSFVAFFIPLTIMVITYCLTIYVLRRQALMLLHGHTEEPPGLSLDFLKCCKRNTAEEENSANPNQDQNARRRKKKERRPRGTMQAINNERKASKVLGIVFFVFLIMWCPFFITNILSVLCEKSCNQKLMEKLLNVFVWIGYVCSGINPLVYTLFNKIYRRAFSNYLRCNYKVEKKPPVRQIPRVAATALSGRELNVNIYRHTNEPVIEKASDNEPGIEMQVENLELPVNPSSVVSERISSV

[12] = biological target: D(2) dopamine receptor (Rattus norvegicus, UniProt P61169); experiment: Binding affinity to rat dopamine D2 receptor
[13] = Binding affinity to rat sigma 2 receptor
[14] = biological target: T6, Alpha-1A adrenergic receptor (Homo sapiens, UniProt P35348); experiment: Binding affinity to human adrenergic alpha1A receptor
T6 sequence (P35348 whole entry): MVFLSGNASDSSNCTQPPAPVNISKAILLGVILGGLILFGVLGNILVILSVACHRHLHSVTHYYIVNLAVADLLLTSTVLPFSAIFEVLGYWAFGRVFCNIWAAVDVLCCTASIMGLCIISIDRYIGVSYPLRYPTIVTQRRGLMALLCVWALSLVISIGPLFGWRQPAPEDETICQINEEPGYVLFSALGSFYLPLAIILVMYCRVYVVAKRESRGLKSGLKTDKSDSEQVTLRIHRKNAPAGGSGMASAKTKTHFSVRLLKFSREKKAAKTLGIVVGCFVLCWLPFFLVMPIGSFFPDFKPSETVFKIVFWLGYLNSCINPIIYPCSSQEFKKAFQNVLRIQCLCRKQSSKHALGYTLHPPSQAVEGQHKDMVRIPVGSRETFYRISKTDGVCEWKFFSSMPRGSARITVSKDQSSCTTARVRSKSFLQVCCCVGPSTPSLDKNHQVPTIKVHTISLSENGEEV

[15] = biological target: Sigma non-opioid intracellular receptor 1 (Rattus norvegicus, UniProt Q9R0C9); experiment: Binding affinity to rat sigma 1 receptor
[16] = biological target: T7, Alpha-2C adrenergic receptor (Homo sapiens, UniProt P18825); experiment: Binding affinity to human adrenergic Alpha-2C receptor
T7 sequence (P18825 whole entry): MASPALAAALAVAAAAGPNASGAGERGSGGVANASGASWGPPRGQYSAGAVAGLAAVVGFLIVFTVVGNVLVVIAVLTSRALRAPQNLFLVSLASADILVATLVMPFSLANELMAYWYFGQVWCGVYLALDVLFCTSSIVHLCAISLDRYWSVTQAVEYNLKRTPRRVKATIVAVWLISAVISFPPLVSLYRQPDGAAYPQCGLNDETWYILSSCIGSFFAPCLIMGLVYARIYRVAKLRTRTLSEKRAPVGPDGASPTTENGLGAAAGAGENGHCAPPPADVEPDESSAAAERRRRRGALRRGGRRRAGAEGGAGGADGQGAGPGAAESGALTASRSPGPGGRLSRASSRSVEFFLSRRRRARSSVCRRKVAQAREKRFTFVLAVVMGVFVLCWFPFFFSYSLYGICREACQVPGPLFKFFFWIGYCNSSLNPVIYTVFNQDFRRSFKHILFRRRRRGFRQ

[17] = biological target: 5-hydroxytryptamine receptor 1D (Homo sapiens, UniProt P28221); experiment: Binding affinity to human 5-HT1D receptor
[18] = biological target: T1, 5-hydroxytryptamine receptor 4; experiment: Antagonist activity at 5HT4 receptor expressed in HEK293/L9 cells by cAMP assay; type: functional, cell-based

T1 sequence (Q13639 whole entry): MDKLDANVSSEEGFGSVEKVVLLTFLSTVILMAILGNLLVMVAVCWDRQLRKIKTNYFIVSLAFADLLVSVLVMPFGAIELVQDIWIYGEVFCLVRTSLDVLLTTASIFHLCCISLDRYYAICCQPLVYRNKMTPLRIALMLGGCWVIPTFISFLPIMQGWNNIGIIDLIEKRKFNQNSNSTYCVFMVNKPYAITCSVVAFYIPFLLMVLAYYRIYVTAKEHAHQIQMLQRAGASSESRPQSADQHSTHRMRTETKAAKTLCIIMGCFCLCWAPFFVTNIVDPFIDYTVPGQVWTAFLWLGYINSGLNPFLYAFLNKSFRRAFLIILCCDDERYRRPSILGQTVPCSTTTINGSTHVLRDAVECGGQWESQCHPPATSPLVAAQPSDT
Sequence of 5-hydroxytryptamine receptor 4 (Cavia porcellus, UniProt O70528) (O70528 whole entry): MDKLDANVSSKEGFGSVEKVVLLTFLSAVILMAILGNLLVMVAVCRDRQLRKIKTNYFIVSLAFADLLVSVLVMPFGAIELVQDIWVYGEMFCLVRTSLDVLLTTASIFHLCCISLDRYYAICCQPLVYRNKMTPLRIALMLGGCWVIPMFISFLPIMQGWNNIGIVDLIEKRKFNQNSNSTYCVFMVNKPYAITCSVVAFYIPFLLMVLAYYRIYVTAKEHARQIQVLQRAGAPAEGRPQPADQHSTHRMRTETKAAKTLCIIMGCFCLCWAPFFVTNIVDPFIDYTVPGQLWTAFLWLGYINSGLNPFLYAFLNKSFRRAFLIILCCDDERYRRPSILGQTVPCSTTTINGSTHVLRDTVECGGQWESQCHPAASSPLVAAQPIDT
Sequence of 5-hydroxytryptamine receptor 1D (P28221 whole entry): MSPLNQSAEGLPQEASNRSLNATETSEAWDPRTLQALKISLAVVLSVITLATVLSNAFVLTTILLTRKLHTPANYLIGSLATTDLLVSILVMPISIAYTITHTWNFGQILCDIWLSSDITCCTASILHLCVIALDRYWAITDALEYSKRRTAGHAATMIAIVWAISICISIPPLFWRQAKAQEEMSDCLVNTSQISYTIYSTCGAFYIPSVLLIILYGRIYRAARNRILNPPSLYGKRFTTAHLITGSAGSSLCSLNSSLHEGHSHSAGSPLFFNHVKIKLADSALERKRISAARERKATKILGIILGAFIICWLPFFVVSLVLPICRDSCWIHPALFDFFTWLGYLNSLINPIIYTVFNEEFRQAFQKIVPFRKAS
Sequence of Histamine H3 receptor (Q9JI35 whole entry): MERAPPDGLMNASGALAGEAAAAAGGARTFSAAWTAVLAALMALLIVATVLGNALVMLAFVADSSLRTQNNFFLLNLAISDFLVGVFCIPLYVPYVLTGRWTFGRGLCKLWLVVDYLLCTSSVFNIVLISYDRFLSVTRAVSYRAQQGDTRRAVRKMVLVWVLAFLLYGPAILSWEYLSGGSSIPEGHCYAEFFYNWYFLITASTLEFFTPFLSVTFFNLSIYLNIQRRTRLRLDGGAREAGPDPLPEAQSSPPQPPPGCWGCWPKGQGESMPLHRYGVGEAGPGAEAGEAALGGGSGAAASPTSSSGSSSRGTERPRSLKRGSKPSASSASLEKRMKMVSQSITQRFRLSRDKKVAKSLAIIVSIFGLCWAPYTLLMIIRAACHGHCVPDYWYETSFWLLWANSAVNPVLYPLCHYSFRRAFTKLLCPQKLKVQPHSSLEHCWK
Sequence of D(2) dopamine receptor (P61169 whole entry): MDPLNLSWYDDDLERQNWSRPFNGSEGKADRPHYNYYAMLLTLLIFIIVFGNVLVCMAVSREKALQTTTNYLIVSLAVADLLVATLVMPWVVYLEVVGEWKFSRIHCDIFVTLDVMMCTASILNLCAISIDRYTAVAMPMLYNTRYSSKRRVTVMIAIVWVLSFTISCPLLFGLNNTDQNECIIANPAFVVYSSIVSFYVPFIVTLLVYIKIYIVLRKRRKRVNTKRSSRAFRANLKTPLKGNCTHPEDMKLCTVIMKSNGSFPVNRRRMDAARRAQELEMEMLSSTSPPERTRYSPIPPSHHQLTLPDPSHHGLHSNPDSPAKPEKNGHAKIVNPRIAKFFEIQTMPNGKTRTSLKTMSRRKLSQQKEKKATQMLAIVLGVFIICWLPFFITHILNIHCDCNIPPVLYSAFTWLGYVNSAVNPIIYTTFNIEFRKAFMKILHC
Sequence of Sigma non-opioid intracellular receptor 1 (Q9R0C9 whole entry): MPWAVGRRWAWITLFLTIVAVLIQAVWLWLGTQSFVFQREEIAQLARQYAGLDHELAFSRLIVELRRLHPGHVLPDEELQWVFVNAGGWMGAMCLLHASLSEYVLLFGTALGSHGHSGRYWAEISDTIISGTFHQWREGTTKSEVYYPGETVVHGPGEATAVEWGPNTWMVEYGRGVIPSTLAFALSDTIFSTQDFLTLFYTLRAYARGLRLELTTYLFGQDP
Sequence of 5-hydroxytryptamine receptor 2B (P41595 whole entry): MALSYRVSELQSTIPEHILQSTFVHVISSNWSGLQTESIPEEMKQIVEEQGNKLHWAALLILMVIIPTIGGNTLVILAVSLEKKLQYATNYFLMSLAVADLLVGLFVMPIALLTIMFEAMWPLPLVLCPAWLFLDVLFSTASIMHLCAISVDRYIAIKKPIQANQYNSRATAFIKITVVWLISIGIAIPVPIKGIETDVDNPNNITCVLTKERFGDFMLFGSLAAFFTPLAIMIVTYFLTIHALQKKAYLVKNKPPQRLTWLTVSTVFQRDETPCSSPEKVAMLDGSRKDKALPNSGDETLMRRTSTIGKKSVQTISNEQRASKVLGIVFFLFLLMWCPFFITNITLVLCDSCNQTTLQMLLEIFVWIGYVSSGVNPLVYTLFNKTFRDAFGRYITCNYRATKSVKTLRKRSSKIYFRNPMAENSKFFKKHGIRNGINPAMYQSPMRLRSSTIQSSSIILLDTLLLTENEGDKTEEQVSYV
Sequence of D(3) dopamine receptor (P19020 whole entry): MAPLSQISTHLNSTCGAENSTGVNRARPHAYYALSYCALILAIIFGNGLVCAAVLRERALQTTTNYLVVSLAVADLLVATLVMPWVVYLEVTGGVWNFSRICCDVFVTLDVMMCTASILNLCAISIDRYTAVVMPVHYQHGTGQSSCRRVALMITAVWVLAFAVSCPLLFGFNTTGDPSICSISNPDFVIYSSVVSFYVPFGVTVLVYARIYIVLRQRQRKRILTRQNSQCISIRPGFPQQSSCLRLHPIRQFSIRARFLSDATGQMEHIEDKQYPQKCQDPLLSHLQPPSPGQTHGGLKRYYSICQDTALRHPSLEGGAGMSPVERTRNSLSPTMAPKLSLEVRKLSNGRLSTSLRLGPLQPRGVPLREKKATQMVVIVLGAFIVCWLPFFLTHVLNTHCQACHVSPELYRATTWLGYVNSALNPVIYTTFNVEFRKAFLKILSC

In the case of `CCCCN1CCC(COC(=O)c2cc(I)c(NC)c3c2OCCO3)CC1`, the Ki [1] is reported as 7.4 nM, the EC50 [2] is reported as 20 nM and the Efficacy [3] is reported as “Active”.

For `CCCCN1CCC(COC(=O)c2cc(F)c(N)c3c2OCCO3)CC1`, the Ki [4] was 0.334 nM, the Ki [5] was 316 nM and the Ki [6] was 168 nM. For the same molecule, the Ki [7] was 1010 nM, the Ki [8] was 9080 nM and the Ki [9] was 773 nM. It also gave a Ki [10] of 5040 nM, a Ki [1] of 2.1 nM and an EC50 [2] of 5.89 nM. It also gave a Ki [11] of 8360 nM, a Ki [12] of 615 nM and a Ki [13] of 12.9 nM. It also gave a Ki [14] of 87.6 nM, a Ki [15] of 55 nM and a Ki [16] of 593 nM. The Efficacy [3] was “Active” and the Ki [17] was 2860 nM.

For `CCCCN1CCC(COC(=O)c2cc(C#N)c(NC)c3c2OCCO3)CC1`, the Ki [1] was 37 nM, the EC50 [2] was 15.8 nM and the Efficacy [3] was “Active”.

In the case of `CCCCN1CCC(COC(=O)c2ccc(NC)c3c2OCCO3)CC1`, the Ki [1] is reported as 9.1 nM, the EC50 [2] is reported as 8.91 nM and the Efficacy [3] is reported as “Active”.

Work on `CCCCN1CCC(COC(=O)c2cc([N+](=O)[O-])c(N)c3c2OCCO3)CC1` yielded a Ki [1] of 7.8 nM.

`CCCCN1CCC(COC(=O)c2ccc(N)c(OCF)c2)CC1` showed a Ki [4] of 0.334 nM and a Ki [1] of 17 nM.

Molecule `CCCCCN1CCC(COC(=O)c2ccc(N)c(OC)c2)CC1` has a Ki [1] of 12 nM.

With `CCCN1CCC(COC(=O)c2ccc(N)c(OC)c2)CC1` the Ki [4] was 0.901 nM and the Ki [1] was 17 nM.

For `CCCCN1CCC(COC(=O)c2cc(C)c(N)c3c2OCCO3)CC1`, the Efficacy [18] was “Active” and the Ki [1] was 6.3 nM.

For `CCCCN1CCC(COC(=O)c2ccc(N)c3c2OCCO3)CC1`, the Efficacy [18] was “Active” and the Ki [1] was 1.4 nM.

In the case of `CCCCN1CCC(COC(=O)c2cc(Br)c(NC)c3c2OCCO3)CC1`, the Ki [1] is reported as 4.5 nM, the EC50 [2] is reported as 10 nM and the Efficacy [3] is reported as “Active”.

`CCCCN1CCC(COC(=O)c2cc(C#N)c(N)c3c2OCCO3)CC1` gave a Ki [4] of 0.45 nM and a Ki [1] of 33 nM.

With `CCCCN1CCC(CNC(=O)c2ccc(N)c(OC)c2)CC1` the Ki [1] was 8660 nM.

`CCCCN1CCC(COC(=O)c2cc(I)c(N)c3c2OCCO3)CC1` showed a Ki [4] of 0.2 nM.

Molecule `CCCCN1CCC(COC(=O)c2ccc(N)c(OCCF)c2)CC1` has a Ki [4] of 0.215 nM and a Ki [1] of 11 nM.
